Source: PubChem BioAssay (Johns Hopkins Ion Channel Center)
Most compounds without a hit are left out; they make up all but 3.7% or so of the library.
KCNK9 block: KCNK9 potassium channel inhibitors, primary screen, HEK293 cells, thallium flux. Potassium channel subfamily K member 9 (Homo sapiens), Q9NPC2. FluxOR thallium flux fluorescence; stronger effect = lower value. B-score at 10 µM. 310,000 tested, 1.2% active;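 active = ratio B-score over 3 SD below the library mean, with starting fluorescence within 5 SD of its mean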;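 also: negative B-score means less thallium flux so channel inhibition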
KCNK3 inh: human KCNK3 channel inhibitors, primary screen, CHO cells, FluxOR thallium flux, B-score; Potassium channel subfamily K member 3 (Homo sapiens), O14649; FluxOR fluorescence; stronger effect = lower value; B-score at 10 µM; 340,000 tested, 0.84% active; AID 602410, 2012;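 active = B-score under library mean minus 4 SD, starting fluorescence ratio at most library mean plus 5 SD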;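 also: more negative B-score means stronger inhibition of thallium flux through KCNK3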
Target sequence (O14649 whole entry, looked up): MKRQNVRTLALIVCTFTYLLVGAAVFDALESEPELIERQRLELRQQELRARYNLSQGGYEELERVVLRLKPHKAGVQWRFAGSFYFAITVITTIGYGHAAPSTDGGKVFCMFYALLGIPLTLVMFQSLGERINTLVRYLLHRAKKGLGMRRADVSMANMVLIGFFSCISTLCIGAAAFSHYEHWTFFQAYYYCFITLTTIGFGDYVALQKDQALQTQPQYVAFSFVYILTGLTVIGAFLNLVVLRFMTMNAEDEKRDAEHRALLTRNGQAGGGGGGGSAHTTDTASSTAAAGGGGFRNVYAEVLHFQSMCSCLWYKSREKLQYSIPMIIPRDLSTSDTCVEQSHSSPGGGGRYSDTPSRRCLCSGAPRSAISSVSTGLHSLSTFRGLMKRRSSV
Kir21 inh: inhibitors of mouse Kir2.1 inward-rectifier potassium channel | HEK293-Kir2.1, FluxOR thallium flux fluorescence; stronger effect = lower value | Inward rectifier potassium channel 2 (Mus musculus), P35561 | B-score at 10 µM | 310,000 tested, 0.85% active;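 active = fluorescence ratio B-score at or below minus 3 SD of library scores, with starting-brightness B-score within 2 SD, cut at about -4.2 in these data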;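 also: channel flux triggered by added potassium and thallium sulfate stimulus; B-score of peak minus minimum fluorescence over baseline after thallium stimulus; more negative B-score means stronger Kir2.1 block with less thallium influx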
KCNQ1 block: inhibitors of human KCNQ1 channel, primary screen, cell-based, thallium flux, high-throughput; CHO-K1 KCNQ1, FluxOR thallium flux fluorescence; stronger effect = higher value; B-score at 10 µM; 310,000 tested, 1.3% active; AID 2642, 2010;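 active = compounds whose thallium flux B-score, printed positive for inhibition, exceeds three library SD while starting fluorescence stays within three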;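 also: channel opened by potassium depolarization with thallium stimulus after 20 min compound exposure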
KCNQ1 act: potentiators or activators of KCNQ1 channel, primary screen, cell-based, thallium flux, high-throughput. Potassium voltage-gated channel subfamily KQT member 1 (Homo sapiens), P51787. CHO-K1 KCNQ1, thallium flux FluxOR fluorescence; stronger effect = higher value. B-score at 10 µM. 310,000 tested, 0.35% active. AID 2648, 2010;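 active = fluorescence ratio B-score, a plate-corrected score, at least three library SD, with initial intensity B-score within 5 SD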
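Test system: CHO-K1 cells stably expressing KCNQ1 / Medium: assay buffer / Also added: depolarizing K+/Tl+ stimulus, K2SO4 and Tl2SO4 each 12.5 mM in 5x stock / Incubation: 90 min dye loading and 20 min compound exposure, both at room temperature / Signal: thallium influx via FluxOR fluorescence, kinetic imaging / Evaluation: B score of baseline-normalized fluorescence ratio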
hERG rescue: hERG rescue from dofetilide block, primary screen, cell-based, CHO-hERG, FluxOR thallium flux, dofetilide IC70. Voltage-gated inwardly rectifying potassium channel KCNH2 (Homo sapiens), Q12809. dofetilide IC70 present. activation (rescue from dofetilide block), less the hit threshold, % at 10 µM. 310,000 tested, 0.51% active. AID 1511, 2009;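 active = activation above the mean of controls blocked by dofetilide plus 5 SD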;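 also: thallium influx through hERG after potassium depolarization seen as dye fluorescence rise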
The depositor's hits bear a star; i = inactive; / = not tested or not shown.

SMILES	KCNK9 block	KCNK3 inh	Kir21 inh	KCNQ1 block	KCNQ1 act	hERG rescue
O=C(O)CC1c2ccccc2CCN1S(=O)(=O)c1cccs1 (centres undefined)	i	i	1.39	i	i	-9.9
Cc1c(-c2ccccc2)nc2ccccc2c1C(=O)OCC(=O)Nc1ncc(C(F)(F)F)cc1Cl	i	i	-0.54	9*	i	-10.0
COc1ccc(-n2c(-c3ccc(Cl)cc3)c[n+]3c2CCc2ccccc2-3)cc1	i	i	-2.35	11*	i	-19.2
Nc1ncnc(N2CCOCC2)n1	/	i	/	/	/	/
CCC(Oc1ccccc1)C(=O)Nc1ccccc1OC (centres undefined)	i	i	-1.16	i	i	-7.5
CCSc1cc(N2CC(C)OC(C)C2)nc(-c2ccccc2Cl)n1 (centres undefined)	i	-9.13*	0.34	i	i	0.9
COc1ccc(/C=C/C(=O)N(C)Cc2cccs2)cc1S(=O)(=O)N1CCOCC1	i	i	1.11	i	i	-3.8
CN(C)S(=O)(=O)c1ccc(C(=O)NC(=O)CSc2nncs2)cc1	/	i	/	/	/	/
Cc1ccccc1CSCC(=O)Nc1ccccc1-c1ccccc1	i	i	-6.9*	i	i	-3.4
CS(=O)(=O)N1CCc2cc(C(=O)Nc3ccccc3Cl)ccc21	i	i	-0.79	i	i	-6.7
CC(=O)NCCCC(=O)NN1C(=S)N(Cc2ccccc2)C(=O)C1CC(=O)Nc1cccc(C)c1 (centres undefined)	i	i	-1.83	i	i	-6.8
CC(C)(C)[C@@H]1CCC(=O)N(CC[C@H](Sc2ccccc2)c2ccccc2)CC1	i	i	-0.96	6*	i	-3.8
CCN(CC)c1ncnc2c1cnn2Cc1ccc(C)cc1	i	i	-0.16	i	i	-7.8
COc1ccc(OCc2cc(C(=O)O)c(C)o2)cc1	i	/	2.34	i	i	-6.2
C=CCn1c(SCC(=O)N2CCN(CCO)CC2)nc2sc3c(c2c1=O)CCC3	i	i	-0.56	i	i	-8.8
Cc1cc(-c2nn(-c3ccccc3F)cc2CN2CCN(c3ccncc3)CC2)c(C)s1	i	i	-4.45*	i	i	-18.9
O=C(c1ccco1)N(CCC(c1ccccc1)c1ccco1)Cc1ccccc1 (centres undefined)	-7.16*	i	-1.02	i	i	-15.8
OCCN(CCO)CC(O)COCCC12CC3CC(CC(C3)C1)C2 (centres undefined)	i	i	0.06	8*	i	-15.8
Cc1ccc(N(CC2CO2)S(=O)(=O)c2ccc([N+](=O)[O-])cc2)cc1 (centres undefined)	i	i	-4.32*	i	i	-1.5
COCCN1CCN(C(=O)c2cc(COc3ccc(F)c(F)c3)on2)CC1	i	i	-0.14	i	i	-4.0
Cc1cccc(N2CCN(Cc3nc(CC4CC4)no3)CC2)n1	i	i	1.57	i	i	-10.4
CCOc1ccc(NC(=O)CN2CCN(C3c4ccccc4-c4ccccc43)CC2)cc1	i	i	-0.56	i	i	-7.8
CCOc1ccc(C(=O)CSc2nnc(C3CC3)n2C)cc1	i	i	0.21	i	i	6.4*
Cc1ccc(C(=O)n2nc(-c3ccccc3)nc2NCc2ccco2)cc1	i	i	-0.03	i	i	-7.9
Cc1ccc(S(=O)(=O)N/N=C\c2cn(CC(N)=O)c3ccccc23)cc1C	i	i	0.14	i	i	-14.2
Cc1c(N=C(N)/N=C(\N)Nc2ccccc2)c(=O)n(-c2ccccc2)n1C	i	i	-0.18	i	i	1.2
